Source: ChEMBL document CHEMBL1158369, “Hansch analysis of substituted benzoic acid benzylidene/furan-2-yl-methylene hydrazides as antimicrobial agents” (Eur J Med Chem, 2009)

What was measured:
[1] = Lipophilicity, log P of the compound; assay type: physicochemical; conditions: octanol/water
Candida albicans = assay: Antifungal activity against Candida albicans after 48 hrs by tube dilution method; assay type: functional
Summary of the method: (§1)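 Twofold serial dilutions of test and standard compounds in Sabouraud dextrose broth (I.P.); C. albicans incubated 37 °C for 48 h, A. niger 25 °C for 7 d. Growth read visually; MIC is lowest concentration without visible growth.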

Staphylococcus aureus = assay: Antibacterial activity against Staphylococcus aureus after 24 hrs by tube dilution method; assay type: functional
Summary of the method: (§2)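 Twofold serial dilutions of test and standard compounds in double strength nutrient broth (I.P.); tubes incubated at 37 °C for 24 h. Growth judged visually; MIC taken as lowest concentration with no visible turbidity.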

Bacillus subtilis = assay: Antibacterial activity against Bacillus subtilis after 24 hrs by tube dilution method; assay type: functional; summary of the method: as §2
Escherichia coli = assay: Antibacterial activity against Escherichia coli after 24 hrs by tube dilution method; assay type: functional; summary of the method: as §2
Aspergillus niger = assay: Antifungal activity against Aspergillus niger after 7 days by tube dilution method; assay type: functional; summary of the method: as §1

COc1ccc(C(=O)N/N=C/c2cccc([N+](=O)[O-])c2)cc1OC
logP [1]: 2.87 | -logMIC (Candida albicans): 1.66 | -logMIC (Staphylococcus aureus): 2.05 | -logMIC (Bacillus subtilis): 2.33 | -logMIC (Escherichia coli): 2.63 | -logMIC (Aspergillus niger): 1.72

COc1ccc(/C=N/NC(=O)c2ccc(OC)c(OC)c2)cc1
logP [1]: 3.39 | -logMIC (Candida albicans): 1.68 | -logMIC (Staphylococcus aureus): 2.17 | -logMIC (Bacillus subtilis): 2.58 | -logMIC (Escherichia coli): 2.58 | -logMIC (Aspergillus niger): 1.68

COc1ccc(/C=N/NC(=O)c2ccc(N)cc2)cc1
logP [1]: 2.39 | -logMIC (Candida albicans): 1.63 | -logMIC (Staphylococcus aureus): 1.63 | -logMIC (Bacillus subtilis): 2.24 | -logMIC (Escherichia coli): 2.54 | -logMIC (Aspergillus niger): 1.8

COc1ccc(/C=N/NC(=O)c2ccc([N+](=O)[O-])cc2)cc1
logP [1]: 3.13 | -logMIC (Candida albicans): 1.62 | -logMIC (Staphylococcus aureus): 1.68 | -logMIC (Bacillus subtilis): 2.25 | -logMIC (Escherichia coli): 2.56 | -logMIC (Aspergillus niger): 1.98

Cc1ccc(C(=O)N/N=C/c2ccco2)cc1
logP [1]: 2.84

COc1ccc(/C=N/NC(=O)c2cc([N+](=O)[O-])cc([N+](=O)[O-])c2)cc1OC
logP [1]: 2.83 | -logMIC (Candida albicans): 1.78 | -logMIC (Staphylococcus aureus): 2.38 | -logMIC (Bacillus subtilis): 2.51 | -logMIC (Escherichia coli): 2.68 | -logMIC (Aspergillus niger): 2.08

COc1ccc(/C=N/NC(=O)c2ccc(Cl)cc2)cc1OC
logP [1]: 3.44 | -logMIC (Candida albicans): 1.71 | -logMIC (Staphylococcus aureus): 2.61 | -logMIC (Bacillus subtilis): 2.61 | -logMIC (Escherichia coli): 2.61 | -logMIC (Aspergillus niger): 2.01

Cc1ccc(C(=O)N/N=C/c2cccc([N+](=O)[O-])c2)cc1
logP [1]: 3.85 | -logMIC (Candida albicans): 1.59 | -logMIC (Staphylococcus aureus): 2.14 | -logMIC (Bacillus subtilis): 2.4 | -logMIC (Escherichia coli): 2.47 | -logMIC (Aspergillus niger): 1.85

O=C(N/N=C/c1cccc([N+](=O)[O-])c1)c1ccc([N+](=O)[O-])cc1
logP [1]: 3.33 | -logMIC (Candida albicans): 1.7 | -logMIC (Staphylococcus aureus): 1.99 | -logMIC (Bacillus subtilis): 2.09 | -logMIC (Escherichia coli): 2.61 | -logMIC (Aspergillus niger): 1.7

COc1ccc(/C=N/NC(=O)c2ccc(C)cc2)cc1
logP [1]: 3.64 | -logMIC (Candida albicans): 1.63 | -logMIC (Staphylococcus aureus): 2.24 | -logMIC (Bacillus subtilis): 2.32 | -logMIC (Escherichia coli): 2.54 | -logMIC (Aspergillus niger): 1.88

COc1ccc(/C=N/NC(=O)c2ccc(N)cc2)cc1OC
logP [1]: 2.14 | -logMIC (Candida albicans): 1.68 | -logMIC (Staphylococcus aureus): 1.94 | -logMIC (Bacillus subtilis): 2.29 | -logMIC (Escherichia coli): 2.49 | -logMIC (Aspergillus niger): 1.9

O=C(N/N=C/c1cccc([N+](=O)[O-])c1)c1cc([N+](=O)[O-])ccc1Cl
logP [1]: 3.85 | -logMIC (Candida albicans): 1.75 | -logMIC (Staphylococcus aureus): 2.65 | -logMIC (Bacillus subtilis): 2.65 | -logMIC (Escherichia coli): 2.65 | -logMIC (Aspergillus niger): 1.59

O=C(N/N=C/c1cccc([N+](=O)[O-])c1)c1cccc([N+](=O)[O-])c1
logP [1]: 3.33 | -logMIC (Candida albicans): 1.7 | -logMIC (Staphylococcus aureus): 1.99 | -logMIC (Bacillus subtilis): 2.3 | -logMIC (Escherichia coli): 2.61 | -logMIC (Aspergillus niger): 1.7

COc1ccc(/C=N/NC(=O)c2ccc(OC)c(OC)c2)cc1OC
logP [1]: 2.42 | -logMIC (Candida albicans): 1.74 | -logMIC (Staphylococcus aureus): 2.07 | -logMIC (Bacillus subtilis): 2.34 | -logMIC (Escherichia coli): 2.64 | -logMIC (Aspergillus niger): 2.04

Nc1ccc(C(=O)N/N=C/c2cccc([N+](=O)[O-])c2)cc1
logP [1]: 2.6 | -logMIC (Candida albicans): 1.66 | -logMIC (Staphylococcus aureus): 1.98 | -logMIC (Bacillus subtilis): 2.29 | -logMIC (Escherichia coli): 2.56 | -logMIC (Aspergillus niger): 1.8

COc1ccc(/C=N/NC(=O)c2ccccc2Br)cc1OC
logP [1]: 3.71 | -logMIC (Candida albicans): 1.76 | -logMIC (Staphylococcus aureus): 2.52 | -logMIC (Bacillus subtilis): 2.35 | -logMIC (Escherichia coli): 2.63 | -logMIC (Aspergillus niger): 2.06

COc1ccc(/C=N/NC(=O)c2cc([N+](=O)[O-])ccc2Cl)cc1OC
logP [1]: 3.39 | -logMIC (Candida albicans): 1.76 | -logMIC (Staphylococcus aureus): 2.67 | -logMIC (Bacillus subtilis): 2.62 | -logMIC (Escherichia coli): 2.67 | -logMIC (Aspergillus niger): 1.95

O=C(N/N=C/c1cccc([N+](=O)[O-])c1)c1ccccc1Br
logP [1]: 4.17 | -logMIC (Candida albicans): 1.75 | -logMIC (Staphylococcus aureus): 2.35 | -logMIC (Bacillus subtilis): 2.65 | -logMIC (Escherichia coli): 2.49 | -logMIC (Aspergillus niger): 1.75

COc1ccc(/C=N/NC(=O)c2cc([N+](=O)[O-])cc([N+](=O)[O-])c2)cc1
logP [1]: 3.08 | -logMIC (Candida albicans): 1.74 | -logMIC (Staphylococcus aureus): 2.2 | -logMIC (Bacillus subtilis): 2.42 | -logMIC (Escherichia coli): 2.64 | -logMIC (Aspergillus niger): 1.8

COc1ccc(C(=O)N/N=C/c2ccco2)cc1OC
logP [1]: 1.87 | -logMIC (Candida albicans): 1.64 | -logMIC (Staphylococcus aureus): 1.61 | -logMIC (Bacillus subtilis): 1.98 | -logMIC (Escherichia coli): 2.3 | -logMIC (Aspergillus niger): 1.87

COc1ccc(/C=N/NC(=O)c2ccc(C)cc2)cc1OC
logP [1]: 3.39 | -logMIC (Candida albicans): 1.68 | -logMIC (Staphylococcus aureus): 2.17 | -logMIC (Bacillus subtilis): 2.58 | -logMIC (Escherichia coli): 2.58 | -logMIC (Aspergillus niger): 1.75

O=C(N/N=C/c1cccc([N+](=O)[O-])c1)c1ccc(Cl)cc1
logP [1]: 3.9 | -logMIC (Candida albicans): 1.69 | -logMIC (Staphylococcus aureus): 2.59 | -logMIC (Bacillus subtilis): 2.59 | -logMIC (Escherichia coli): 2.59 | -logMIC (Aspergillus niger): 1.69

O=C(N/N=C/c1ccco1)c1cc([N+](=O)[O-])cc([N+](=O)[O-])c1
logP [1]: 2.28 | -logMIC (Candida albicans): 1.69 | -logMIC (Staphylococcus aureus): 1.99 | -logMIC (Bacillus subtilis): 2.29 | -logMIC (Escherichia coli): 2.47 | -logMIC (Aspergillus niger): 1.69

COc1ccc(/C=N/NC(=O)c2cccc([N+](=O)[O-])c2)cc1OC
logP [1]: 2.87 | -logMIC (Candida albicans): 1.64 | -logMIC (Staphylococcus aureus): 2.05 | -logMIC (Bacillus subtilis): 2.28 | -logMIC (Escherichia coli): 2.63 | -logMIC (Aspergillus niger): 1.75

COc1ccc(/C=N/NC(=O)c2ccc([N+](=O)[O-])cc2)cc1OC
logP [1]: 2.87 | -logMIC (Candida albicans): 1.72 | -logMIC (Staphylococcus aureus): 1.99 | -logMIC (Bacillus subtilis): 2.34 | -logMIC (Escherichia coli): 2.63 | -logMIC (Aspergillus niger): 1.75

OC(Cn1cncn1)(Cn1cncn1)c1ccc(F)cc1F [FLUCONAZOLE]
-logMIC (Candida albicans): 2.64 | -logMIC (Aspergillus niger): 2.64

CCn1cc(C(=O)O)c(=O)c2cc(F)c(N3CCNCC3)cc21 [NORFLOXACIN]
-logMIC (Staphylococcus aureus): 2.61 | -logMIC (Bacillus subtilis): 2.61 | -logMIC (Escherichia coli): 2.61
